Only some compounds are listed: those with a hit (about 2.3% of all), similar ones and a draw of the others.
ASAP1 inh = ASAP1 ArfGAP inhibition. Q9ULH1. ASAP1-stimulated ARF1 GTP hydrolysis, GDP FP detection. inhibition, % at 16.5 µM. actives 0.19% (n = 360,000); in the data active = inhibition above about 25%;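 note: 0% = vehicle with enzyme and substrate and 100% = no enzyme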
Calb FLC = C. albicans growth modulation with fluconazole. C. albicans CaCi-2 + fluconazole, Alamar Blue growth, 48 h. growth inhibition, % (test concentration not listed). actives 0.57% (n = 300,000). AID 1979;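 active = growth inhibition above about 58% in most replicates, limit read from the data, passing the limit was not always enough; inconclusive = exactly half the replicates above a set limit; inactive = most replicates below a set limit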;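 note: all wells also contain fluconazole at 8 µg/ml as a sub-toxic cotreatment; 0% = median of DMSO wells and 100% = median of geldanamycin control wells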
sPLA2-III inh = Inhibits HGIII-sPLA2 liposome hydrolysis, primary screen | Q9NZ20 | QFRET BODIPY PC-A2 liposome hydrolysis, fluorescence | inhibition, % at 12.2 µM | actives 0.56% (n = 370,000) | AID 743126;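 active = inhibition above mean plus 3 SD of compounds lying within the high and low control bounds, cut at about 19% in these data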;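 note: 0% = median of test compound wells and 100% = no enzyme DMSO wells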
Target sequence (Q9NZ20 whole entry, looked up): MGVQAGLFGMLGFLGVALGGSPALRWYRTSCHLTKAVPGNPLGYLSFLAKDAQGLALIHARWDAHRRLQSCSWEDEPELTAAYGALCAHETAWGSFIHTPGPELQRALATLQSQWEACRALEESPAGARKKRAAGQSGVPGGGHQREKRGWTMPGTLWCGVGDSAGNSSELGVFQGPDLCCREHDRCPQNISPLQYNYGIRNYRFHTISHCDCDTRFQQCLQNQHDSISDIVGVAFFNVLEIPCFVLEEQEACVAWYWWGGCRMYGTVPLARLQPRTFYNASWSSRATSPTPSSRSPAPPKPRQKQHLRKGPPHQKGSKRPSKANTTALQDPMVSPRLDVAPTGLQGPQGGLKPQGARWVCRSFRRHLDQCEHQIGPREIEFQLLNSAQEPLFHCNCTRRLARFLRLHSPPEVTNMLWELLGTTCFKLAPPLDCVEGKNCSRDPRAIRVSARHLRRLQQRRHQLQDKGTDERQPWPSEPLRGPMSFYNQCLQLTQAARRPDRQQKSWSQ
SKKanGAS inh = blocks kanamycin growth of S. pyogenes SKKanGAS strain | inhibition, % at 7.5 µM | actives 1.3% (n = 300,000) | AID 1662 | BacTiter-Glo, 6 h;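 active = mean replicate score, as percent of positive control median, at least 50; inconclusive = mean below 50 but one replicate at or above 50; inactive = mean and every replicate below 50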;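 note: strain carries kanamycin resistance gene driven by streptokinase promoter and grows in 40 µg/ml kanamycin; loss of luminescence reflects streptokinase promoter inhibition or plain growth inhibition; 0% = median of DMSO wells and 100% = positive control at its reference dose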
ARFGAP1 inhibitor = rat ARFGAP1 inhibition. Q62848. Arfgap1-stimulated ARF1 GTP hydrolysis, GDP FP detection. inhibition, % at 16.5 µM. actives 0.26% (n = 360,000). AID 651572;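 active = inhibition above a per-plate limit, mean inhibition of low control wells plus 3 SD, cut at about 25% in these data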;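 note: 0% = DMSO wells with enzyme and 100% = wells lacking Arfgap1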
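Material: rat Arfgap1 catalytic domain, aa 1-136; also added: human ARF1(Δ1-17)-GTP substrate; compound dosing: one concentration, 16.5 µM, DMSO 1.26%; incubation: GTP hydrolysis reaction 2 h at 25 °C; measured by: Tracer-displacement fluorescence polarization with EDTA stop, 620/688 nm; evaluation: % inhibition from polarization; repeats: one replicate per compound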
Starred values were filed as active, the others as inactive; ? = inconclusive; nt = not tested or not shown.

SMILES	ASAP1 inh	Calb FLC	sPLA2-III inh	SKKanGAS inh	ARFGAP1 inhibitor
COC(=O)[C@H](C(C)C)N(CCc1cn(Cc2ccccc2)nn1)S(=O)(=O)c1ccccc1Br	nt	nt	-13	nt	nt
O=c1c2ccc(Cl)cc2nc(-c2cccc(C(F)(F)F)c2)n1O	0	79*	-19	97*	-13
CCOc1cc(/C=C2\C(=O)NN(c3ccccc3)C2=O)cc([N+](=O)[O-])c1O	-4	95*	-8	-4	0
O=C(NCC1CCCO1)c1cc2c([nH]c3ccccc32)c(-c2cccc(Cl)c2)n1 (centres undefined)	nt	4	nt	50*	nt
COc1ccc(/C=C2\Sc3ccc(C(=O)NCCCN4CCCC4)cc3N(C)C2=O)cc1OC	24	-4	-3	4	9
Cc1ccc(S(=O)(=O)c2ncccc2N)cc1	8	-10	6	4	-3
CC(C)C[C@H](NC(=O)c1ccc(Cl)c(Cl)c1)C(=O)N1CCC[C@H]1C(=O)NCc1ccccc1	-3	nt	-7	nt	-6
COc1c(O)ccc(/C=C(\C#N)c2nc3ccccc3[nH]2)c1[N+](=O)[O-]	-17	0	-8	55*	-5
Oc1ccc(Br)cc1-c1cc(-c2ccccc2)n[nH]1	12	8	-36	80*	21
Cc1cc([N+](=O)[O-])ccc1-c1ccc(C2Nc3ccccc3C(=O)N2O)o1 (centres undefined)	18	101*	-30	-4	-10
CCn1c2ccccc2c2cc(NC(=O)CSc3nnc(-c4ccccc4)n3Cc3ccco3)ccc21	nt	nt	-7	nt	nt
C[C@@H]1CN([C@@H](C)CO)C(=O)c2ccccc2-c2ccccc2CO[C@@H]1CN(C)Cc1ccc(Cl)c(Cl)c1	15	nt	-12	nt	-10
CC(C)(C)C(=O)NC1CCCCN(Cc2cccc(Cl)c2)C1=O (centres undefined)	nt	nt	4	nt	nt
COc1ccc(/C=N/n2c(-c3ccccc3)n[nH]c2=S)cc1	-4	9	13	30	4
C[C@]12CC[C@@H]3c4ccc(O)cc4CC[C@H]3[C@@H]1CC[C@@H]2OC(=O)CCC1CCCC1	-12	nt	-10	111*	1
CC(=O)Oc1ccc2c(=O)c(-c3nc4ccccc4s3)coc2c1	4	89*	-6	10	2
O=C(c1ccccc1)C12COc3ccccc3C1ON=C2c1ccccc1 (centres undefined)	-14	nt	0	nt	6
O=C1c2ccccc2C2=Nc3ccccc3SC(c3cccc(F)c3)C12 (centres undefined)	4	-2	4	79*	20
CCOc1ccc(/C=N/NC(=S)NC2CC3C=CC2C3)cc1 (centres undefined)	9	2	11	64*	5
O=S(=O)(Nc1nc2ccccc2s1)c1ccc(Br)s1	-6	89*	-72	13	5
CCCCC(=O)NNC(=S)NC(=O)c1ccc(C)cc1	9	101*	12	10	3
Cc1cc(NC(=O)/C=C/c2ccccc2Cl)n(-c2nc3ccccc3[nH]2)n1	12	-3	9	81*	8
COc1ccc(Cn2c(C3CCCCC3)nc3c(c(=O)c4ccccc4n3C)c2=O)cc1	nt	13	nt	70*	nt
O=C(NCc1ccncc1)C(=O)Nc1nc(C23CC4CC(CC(C4)C2)C3)cs1	-7	14	-21	6	8
COC(=O)[C@]12C[C@H](CC(=O)N3CCN(C(=O)c4ccco4)CC3)C(=O)N(Cc3ccc(Cl)cc3Cl)C1=C[C@H](C(C)C)O[C@@H]2C1CC1	nt	nt	-11	nt	nt
COc1ccc(C2Nc3ccccc3C(=O)N2Cc2ccco2)cc1COc1c(C)cc(NC(C)=O)cc1C (centres undefined)	nt	nt	-3	nt	nt
OCc1ccnc2c(O)cccc12	-2	107*	6	-1	10
O=C(NNC(=S)NC(=O)c1cccc([N+](=O)[O-])c1)c1ccc(O)cc1	1	30	16	0	-2
Cc1cc(-c2cc(C(=O)O)c3ccccc3n2)c(C)s1	9	80*	-6	-10	9
O=C(c1ccco1)N1CCN(c2ncnc3c(-c4ccccc4)nsc23)CC1	10	89*	-2	15	0

Screening results: PubChem BioAssay, several laboratories
